Only some compounds are listed: those with a hit (about 2.4% of all), similar ones and a draw of the others.
HGIII-sPLA2 inh – Inhibits HGIII-sPLA2 liposome hydrolysis, primary screen; QFRET BODIPY PC-A2 liposome hydrolysis, fluorescence; inhibition, % at 12.2 µM; hit rate 0.56% among 370,000;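 active = inhibition above mean plus 3 SD of compounds lying within the high and low control bounds, cut at about 19% in these data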;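 also: 0% = median of test compound wells and 100% = no enzyme DMSO wells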
Target sequence (Q9NZ20 whole entry, looked up): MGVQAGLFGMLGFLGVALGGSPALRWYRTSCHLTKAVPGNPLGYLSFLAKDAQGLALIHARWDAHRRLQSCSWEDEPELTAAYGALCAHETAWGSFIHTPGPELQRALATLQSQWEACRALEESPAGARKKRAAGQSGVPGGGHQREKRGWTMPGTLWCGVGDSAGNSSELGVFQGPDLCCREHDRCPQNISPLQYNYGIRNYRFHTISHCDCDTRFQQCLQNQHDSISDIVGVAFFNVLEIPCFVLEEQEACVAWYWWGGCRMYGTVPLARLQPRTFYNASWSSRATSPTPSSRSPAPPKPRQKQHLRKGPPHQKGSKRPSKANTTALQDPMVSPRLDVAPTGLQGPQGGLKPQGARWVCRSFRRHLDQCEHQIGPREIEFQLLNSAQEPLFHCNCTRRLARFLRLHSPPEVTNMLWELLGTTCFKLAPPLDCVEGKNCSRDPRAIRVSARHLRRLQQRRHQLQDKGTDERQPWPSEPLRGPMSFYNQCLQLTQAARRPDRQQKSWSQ
VIM-2 inhibitor – inhibitors of Pseudomonas aeruginosa VIM-2 metallo-beta-lactamase; purified VIM-2, nitrocefin hydrolysis, epi-absorbance fluorescence; inhibition, % at 5.6 µM; hit rate 0.89% among 290,000; AID 1527;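 active = inhibition above the mean of all tested compounds plus 3 SD, cutoff set per screening run, cut at about 7.5% in these data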;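 also: red hydrolysis product quenches plate fluorescence so inhibitors raise well fluorescence; 0% = enzyme with DMSO and 100% = DMSO without enzyme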
IMP-1 inh – inhibitors of Pseudomonas aeruginosa IMP-1 metallo-beta-lactamase; AID 1556; hit rate 0.45% among 290,000; inhibition, % at 5.6 µM; purified IMP-1, nitrocefin hydrolysis, epi-absorbance fluorescence;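 active = inhibition above the mean plus 3 SD of all compounds in the same screening run, cut at about 4.5% in these data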;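 also: 0% = IMP-1 with DMSO and 100% = DMSO wells lacking enzyme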
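System: purified IMP-1 / Input: IMP-1 dispensed at 0.2 nM / Medium: 50 mM HEPES pH 7.1, 50 µM ZnSO4, 0.05% Brij 35 / Timing: 15 min enzyme–compound preincubation, then 25 min nitrocefin reaction, 25 °C / Technique: plate fluorescence quenching by hydrolysis product, ex 480/em 530 nm / Repeats: singlicate testing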
PfM18AAP inh-1 – blocks P. falciparum M18 aspartyl aminopeptidase. hit rate 1.2% among 290,000. AID 1822. inhibition, % at 7.35 µM. recombinant PfM18AAP, H-Glu-NHMec fluorogenic cleavage;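 active = inhibition above the campaign mean inhibition over all tested compounds plus 3 SD, cut at about 28% in these data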;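 also: 0% = plate median of test compound wells and 100% = 2 mM ZnCl2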
PfM18AAP inh-2 – PfM18AAP inhibition, confirmation. hit rate 28% among 2,400. inhibition, % at 7.35 µM. shares compounds with PfM18AAP inh-1. recombinant PfM18AAP, H-Glu-NHMec fluorogenic cleavage;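 active = mean inhibition over replicate wells above the hit cutoff set for the earlier primary screen, cut at about 29% in these data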;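 also: 0% = median of test compound wells and 100% = 2 mM ZnCl2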
CTSL1 confirm – counter-screen for PFM18AAP inhibitors: confirmation of human cathepsin L inhibitors. inhibition, % at 5.96 µM. purified cathepsin L1, Z-Leu-Arg-MCA fluorescence. 2,400 tested, under 10 active. shares compounds with PfM18AAP inh-1;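 active = average inhibition across replicates above the hit cutoff set in the earlier primary screen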;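 also: 0% = median of test compound wells and 100% = Z-Phe-Ala-diazomethylketone 1 µM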
Numbers without * were called inactive; / = not tested or not shown.

SMILES	HGIII-sPLA2 inh	VIM-2 inhibitor	IMP-1 inh	PfM18AAP inh-1	PfM18AAP inh-2	CTSL1 confirm
Cc1c(C(=O)c2no[n+]([O-])c2C(=O)c2cnn(C)c2C)cnn1C	6	-2	-4	59*	77*	5
O=C1CSC(=S)N1N=C1CCCCCC1	-1	-2	-1	39*	1	-1
Cc1c(P(=S)(c2ccccc2)c2ccccc2)[n+]2ccccc2n1CCc1ccccc1	3	/	/	/	/	/
O=[N+]([O-])c1ccc(NN=Cc2cccc3ccccc23)nc1	0	/	/	/	/	/
O=C1CCCC2=C1C(c1ccc(O)c(O)c1)Nc1ccc3ncccc3c12 (centres undefined)	4	-2	-2	78*	78*	1
Cc1nc(NN)c2c3c(sc2n1)COC(C)(C)C3	3	-5	-3	58*	16	-7
O=C1c2ccccc2C(=O)N1/N=C/c1ccc(O)c(O)c1	-2	-3	-3	57*	68*	5
O=c1[nH]c2ccc(S(=O)(=O)Nc3ccccc3O)cc2[nH]1	8	-1	1	50*	47*	-1
O=S(=O)(Nn1cnnc1)c1ccc(F)cc1	2	-1	-2	42*	48*	-6
Cc1ccc(C(=O)NCC(=O)NCC(=O)OCC(=O)c2ccc([N+](=O)[O-])cc2)cc1	-2	0	-2	33*	1	1
O=c1c(-n2cncn2)c[nH]n1-c1cccc(Cl)n1	14	0	-4	67*	-14	-7
CCOc1cccc2cc(-c3nnc(NCc4ccco4)s3)c(=O)oc12	-6	0	-6	32*	-14	2
Cc1cccc(NC(=O)CSc2nc3[nH]ncc3c(=O)n2-c2ccccc2)c1	/	-3	-3	36*	-2	3
O=C1/C(=C/c2ccc(O)c(O)c2)SC(=S)N1Nc1ccccc1	/	-2	-1	58*	31*	9
Cc1nn(-c2ccccc2)c(C)c1C=NNC(=O)CSc1nc2ccccc2n1C	11	/	/	/	/	/
O=C1CCC[C@H]2C[C@H](NCc3ccc(Cl)c(Cl)c3)CC[C@]23CCCN13	-1	/	/	/	/	/
CN(C)S(=O)(=O)c1cccc(NC(=S)N/N=C/c2ccco2)c1	15	1	-3	13	/	/
COC(=O)C1=C(C(C)=O)C(c2ccc(C)cc2)n2nnnc2N1 (centres undefined)	3	1	0	52*	-33	2
COc1cc2[nH]c(C(=O)Nc3ccc(F)cc3)cc2c(OC)c1OC	-4	-2	-3	10	/	/
CCN1CCN(c2ccc(S(=O)(=O)N3CCCCC3)cc2NC(=O)c2sccc2C)CC1	-8	/	/	/	/	/
O=C(Cc1ccc(Cl)c(Cl)c1)Nc1ccccc1N1CCCC1	-1	1	0	4	/	/
COCCNC(=S)NNc1ccccc1[N+](=O)[O-]	12	-3	-2	61*	61*	3
COC(=O)c1cc(O)c(O)c(O)c1	1	-1	-4	32*	-5	10
CC(C)CC1CC(C)(c2csc(NNC(=O)c3ccccc3)n2)OC1=O (centres undefined)	-9	-2	-4	33*	-10	-1
Cc1ccc(NC(=O)CSc2ncn[nH]2)cc1	-17	3	-2	32*	11	0
SMILES	HGIII-sPLA2 inh	VIM-2 inhibitor	IMP-1 inh	PfM18AAP inh-1	PfM18AAP inh-2	CTSL1 confirm
O=C(O)c1ccccc1-c1ccccc1C(=O)NNc1ccc([N+](=O)[O-])cc1	-5	2	0	53*	22	0
CCCCCn1c(=O)c2ccccc2n2c(=S)[nH]nc12	19	-4	0	14	/	/
Cc1cc(C)nc(Sc2nc(Cl)nc(N(c3ccccc3)c3ccccc3)n2)n1	14	-2	-3	47*	22	-2
COc1cc(-c2nc3ccccn3c2NCC2CCCO2)ccc1O (centres undefined)	5	0	0	32*	34*	1
CCN1CCN(C(=S)c2ccc(OCC(=O)NCc3ccccc3)cc2)CC1	0	0	1	39*	-7	3
COC(=O)[C@]12C[C@H](CC(=O)NCc3ccc(C)o3)C(=O)N(CCc3ccc(OC)c(OC)c3)C1=C[C@H](COCc1ccccc1)O[C@@H]2C	-15	/	/	/	/	/
O=C1C2C3C=CC(O3)C2C(=O)N1N=C1CCCCC1 (centres undefined)	18	/	/	/	/	/
